# Reference: ChEMBL document CHEMBL3865782 (2016)
# The source made the active and inactive calls. No cut-off for these calls is given here.
# Experiments:
# Assay type in all cases: functional
# [1] = test system: Bacillus subtilis; test: Antibacterial activity against Bacillus subtilis P10C derived after 10 passage in presence of JBIR-100 after 16 to 18 hrs by microbroth dilution assay
# Outline: (§1)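 Mutants were derived from B. subtilis ATCC 47096 in three independent cultures. Each was passaged 10 times every 24 h at 37 °C in LB, starting at 0.5× MIC and raised in 0.5× MIC steps. Isolates were restreaked three times on drug-free LB agar to confirm stability.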
# [2] = test system: Bacillus subtilis; test: Antibacterial activity against Bacillus subtilis ATCC 47096 after 16 to 18 hrs by microbroth dilution assay
# Outline: (§2)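 Broth microdilution per CLSI in LB at 37 °C with aeration. Twofold serial dilutions from a starting concentration of 64 μM were added to wells holding ~5 × 10^4 CFU of the test strain. Turbidity was read after 16–18 h. MIC was taken as the lowest concentration with no visible growth.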
# [3] = test system: Bacillus subtilis; test: Antibacterial activity against Bacillus subtilis P10B derived after 10 passage in presence of JBIR-100 after 16 to 18 hrs by microbroth dilution assay; outline: as §1
# [4] = test system: Bacillus subtilis; test: Antibacterial activity against Bacillus subtilis P10A derived after 10 passage in presence of JBIR-100 after 16 to 18 hrs by microbroth dilution assay; outline: as §1
# [5] = test system: Bacillus subtilis; test: Antibacterial activity against Bacillus subtilis P10B derived after 10 passage in presence of JBIR-100 after 16 to 18 hrs by microbroth dilution assay relative to Bacillus subtilis ATCC 47096
# [6] = test system: Bacillus subtilis; test: Antibacterial activity against Bacillus subtilis P10A derived after 10 passage in presence of JBIR-100 after 16 to 18 hrs by microbroth dilution assay relative to Bacillus subtilis ATCC 47096
# [7] = test system: Bacillus subtilis; test: Antibacterial activity against Bacillus subtilis P10C derived after 10 passage in presence of JBIR-100 after 16 to 18 hrs by microbroth dilution assay relative to Bacillus subtilis ATCC 47096
# [8] = test system: Candida albicans; test: Antifungal activity against Candida albicans after 16 to 18 hrs by microbroth dilution assay
# Outline: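 CLSI microbroth dilution in YPD at 30 °C with aeration. Two-fold serial dilutions started at 128 μM, with ~5 × 10^4 CFU per well. Turbidity was inspected after 16–18 h. The MIC was the lowest concentration inhibiting visible growth.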
# [9] = test system: Enterococcus faecium; test: Antibacterial activity against Vancomycin-resistant Enterococcus faecium U503 after 16 to 18 hrs by microbroth dilution assay; outline: as §2
# [10] = test system: Debaryomyces hansenii; test: Antifungal activity against Debaryomyces hansenii after 16 to 18 hrs by microbroth dilution assay
# Outline: (§3)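 Yeast grown in YPD at 30 °C with aeration. CLSI microdilution used two-fold dilutions from a 64 μM start and ~5 × 10^4 CFU per well. Visible turbidity was scored at 16–18 h. The MIC was the lowest concentration without visible growth.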
# [11] = test system: Bacillus subtilis; test: Antibacterial activity against Bacillus subtilis subsp. subtilis str. 168 after 16 to 18 hrs by microbroth dilution assay
# Outline: (§4)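 Broth microdilution following CLSI, in LB at 37 °C with aeration. Starting at 64 μM, two-fold serial dilutions were added to wells holding ~5 × 10^4 CFU. Turbidity was inspected after 16–18 h. The MIC was the lowest concentration that inhibited visible growth.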
# [12] = test system: Bacillus subtilis; test: Bactericidal activity against Bacillus subtilis ATCC 47096 after 16 hrs; conditions: ATCC 47096, 16 h, read-out: MBC=>99.9
# [13] = Antifungal activity against Saccharomyces cerevisiae after 16 to 18 hrs by microbroth dilution assay; outline: as §3
# [14] = test system: Staphylococcus aureus; test: Antibacterial activity against Methicillin-resistant Staphylococcus aureus USA300 after 16 to 18 hrs by microbroth dilution assay; outline: as §2
# [15] = test system: Escherichia coli; test: Antibacterial activity against Escherichia coli DH5alpha after 16 to 18 hrs by microbroth dilution assay; conditions: DH5[alpha]
# Outline: (§5)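 CLSI microbroth dilution. Compound was two-fold serially diluted from a 64 μM starting concentration into wells holding ~5 × 10^4 CFU of the test strain. After 16–18 h incubation, the MIC was taken as the lowest concentration causing no visible turbidity.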
# [16] = test system: Bacillus thuringiensis; test: Antibacterial activity against Bacillus sp. Al Hakam after 16 to 18 hrs by microbroth dilution assay; outline: as §4
# [17] = Antifungal activity against Zygosaccharomyces rouxii after 40 to 42 hrs by microbroth dilution assay
# Outline: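 CLSI microdilution in YPD at 30 °C with aeration. Two-fold serial dilutions started at 64 μM, with ~5 × 10^4 CFU per well. Incubation was extended to 40–42 h before turbidity inspection. The MIC was the lowest concentration inhibiting visible growth.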
# [18] = test system: Bacillus subtilis; test: Antibacterial activity against Bacillus subtilis ATCC 47096 assessed as induction of membrane damage after 30 mins by propidium iodide staining based fluorescent microscopic analysis
# Outline: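 Cells grown in LB at 37 °C to OD600 0.5 were resuspended in PBS pH 7.4 with DMSO vehicle, 8, 32 or 64 μM compound for 30 min at ~22 °C. Cells were then washed, stained with 10 μM propidium iodide for 15 min, immobilized in agarose, and imaged by confocal fluorescence and DIC microscopy.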
# [19] = test system: Mycolicibacterium smegmatis; test: Antibacterial activity against Mycobacterium smegmatis NRRL B-14616 after 16 to 18 hrs by microbroth dilution assay
# Outline: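 Broth microdilution following CLSI, in LB with 0.05% Tween 80 at 37 °C with aeration. Two-fold serial dilutions started at 64 μM, with ~5 × 10^4 CFU per well. Wells were read by visible turbidity after 16–18 h. The MIC was the lowest concentration preventing visible growth.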
# [20] = test system: Bacillus subtilis; test: Bactericidal activity against Bacillus subtilis ATCC 47096 at 8 to 32 uM after 16 hrs
# Outline: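 Mid-exponential cultures (OD600 0.4, diluted 1000-fold from stationary cultures into LB) were treated with vehicle (DMSO), 8, 16 or 32 μM at 37 °C. OD595 was read every 10 min for 16 h with shaking between reads. Values were normalized to 0.4 at t = 0 and averaged over three independent cultures.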
# [21] = Antifungal activity against Kluyveromyces lactis after 16 to 18 hrs by microbroth dilution assay; outline: as §3
# [22] = test system: Bacillus subtilis; test: Antibacterial activity against Bacillus subtilis ATCC 47096 assessed as induction of membrane depolarization after 30 mins by DiOC2(3) dye based flow cytometric analysis
# Outline: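 Three independent LB cultures grown to OD600 0.5 were diluted into PBS containing DiOC2(3) with DMSO vehicle, 5 μM CCCP (positive control), or 0.1–1.0 μM compound. Cells were mixed 30 min at ~22 °C and analysed by flow cytometry. Red/green fluorescence ratio geometric means were normalized to vehicle.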
# [23] = test system: Escherichia coli; test: Antibacterial activity against Escherichia coli MC1061 after 16 to 18 hrs by microbroth dilution assay; outline: as §5
# [24] = test system: Pseudomonas putida; test: Antibacterial activity against Pseudomonas putida KT2440 after 16 to 18 hrs by microbroth dilution assay; outline: as §5
# [25] = test system: Bacillus cereus; test: Antibacterial activity against Bacillus cereus ATCC 4342 after 16 to 18 hrs by microbroth dilution assay; outline: as §4
Compound,MIC [1] [µM],MIC [2] [µM],MIC [3] [µM],MIC [4] [µM],fold change (FC) [5],fold change (FC) [6],fold change (FC) [7],other results
CC1(C)S[C@@H]2[C@H](NC(=O)[C@H](N)c3ccccc3)C(=O)N2[C@H]1C(=O)O [AMPICILLIN],0.125,0.125,0.125,0.125,–,–,–,–
NC[C@H]1O[C@H](O[C@H]2[C@H](O)[C@@H](O[C@H]3O[C@H](CO)[C@@H](O)[C@H](N)[C@H]3O)[C@H](N)C[C@@H]2N)[C@H](O)[C@@H](O)[C@@H]1O [KANAMYCIN],64,256,64,128,2 - 4,2 - 4,2 - 4,–
Oc1cc(Cl)ccc1Oc1ccc(Cl)cc1Cl [TRICLOSAN],8,8,8,8,–,–,–,–
O=C(N[C@H](CO)[C@H](O)c1ccc([N+](=O)[O-])cc1)C(Cl)Cl [CHLORAMPHENICOL],8,8,8,4,2,2,2,–
CO[C@H]1/C=C/C=C(\C)C[C@H](C)[C@H](O)[C@H](C)/C=C(C)/C=C(\C)C(=O)O[C@@H]1[C@@H](C)[C@@H](O)[C@H](C)[C@@]1(O)C[C@@H](OC(=O)/C=C/C(=O)O)[C@H](C)[C@@H](C(C)C)O1,16,8,16,16,–,–,–,MIC [8]: > 128 µM; MIC [9]: 16 µM; MIC [10]: 8 µM; MIC [11]: 8 µM; MBC [12]: 16 µM; MIC [13]: > 64 µM; MIC [14]: 4 µM; MIC [15]: > 64 µM; MIC [16]: 4 µM; MIC [17]: 32 µM; Activity [18]: Dose-dependent effect; MIC [19]: > 64 µM; Activity [20]: Active; MIC [21]: > 64 µM; Activity [22]: Dose-dependent effect; MIC [23]: > 64 µM; MIC [24]: > 64 µM; MIC [25]: 4 µM
O=C(O)c1cn(C2CC2)c2cc(N3CCNCC3)c(F)cc2c1=O [CIPROFLOXACIN],0.125,0.125,0.125,0.125,–,–,–,–
CO[C@H]1/C=C/O[C@@]2(C)Oc3c(C)c(O)c4c(O)c(c(/C=N/N5CCN(C)CC5)c(O)c4c3C2=O)NC(=O)/C(C)=C\C=C\[C@H](C)[C@H](O)[C@@H](C)[C@@H](O)[C@@H](C)[C@H](OC(C)=O)[C@@H]1C [RIFAMPIN],0.125,0.0625,0.125,0.25,2 - 4,2 - 4,2 - 4,–
CN[C@H](CC(C)C)C(=O)N[C@H]1C(=O)N[C@@H](CC(N)=O)C(=O)N[C@H]2C(=O)N[C@H]3C(=O)N[C@H](C(=O)N[C@H](C(=O)O)c4cc(O)cc(O)c4-c4cc3ccc4O)[C@H](O)c3ccc(c(Cl)c3)Oc3cc2cc(c3O[C@@H]2O[C@H](CO)[C@@H](O)[C@H](O)[C@H]2O[C@H]2C[C@](C)(N)[C@H](O)[C@H](C)O2)Oc2ccc(cc2Cl)[C@H]1O [VANCOMYCIN],0.0625,0.125,0.0625,0.125,2,2,2,–
